GASC-1 inh: human JMJD2C demethylase inhibition. AID 2099. 330,000 compounds, 0.069% hits. GST-JMJD2C(1-420) H3K9me3 demethylation, DELFIA europium. inhibition, % at 2.35 µM;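 active = more than half of a compound's replicate wells show inhibition beyond 50%, single wells judged on their own value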;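 note: signal counts dimethyl H3K9 product captured on neutravidin plate; 0% = median of DMSO wells and 100% = 0.3 times that DMSO median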
Target sequence (Q9H3R0 1-420 limits assumed): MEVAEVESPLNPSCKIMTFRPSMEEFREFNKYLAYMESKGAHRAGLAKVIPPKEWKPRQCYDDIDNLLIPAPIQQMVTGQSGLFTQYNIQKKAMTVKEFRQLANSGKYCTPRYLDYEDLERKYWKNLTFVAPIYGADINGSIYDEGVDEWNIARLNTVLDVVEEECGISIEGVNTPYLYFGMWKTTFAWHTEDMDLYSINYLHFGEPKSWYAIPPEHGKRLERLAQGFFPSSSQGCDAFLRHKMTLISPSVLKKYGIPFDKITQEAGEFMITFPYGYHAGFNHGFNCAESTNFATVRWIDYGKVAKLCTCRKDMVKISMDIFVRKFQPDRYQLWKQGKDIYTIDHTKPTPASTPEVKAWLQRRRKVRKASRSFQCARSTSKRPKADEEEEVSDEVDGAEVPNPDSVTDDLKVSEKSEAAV
ADAM17 inh: inhibitors of human ADAM17; P78536; recombinant ADAM17, EDANS/DABCYL FRET peptide cleavage; inhibition, % at 6.95 µM; 370,000 compounds, 0.83% hits; AID 720648;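 active = inhibition above the mean of compounds lying between control limits plus 3 SD, set per campaign, cut at about 8.5% in these data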;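 note: 0% = DMSO-only wells as the low control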
NR2E3 ag-1: agonists of human nuclear receptor NR2E3; Q9Y5X4; GST-NR2E3/biotin-RetCOR TR-FRET, 1536-well; inhibition of corepressor binding, % at 4.78 µM; 320,000 compounds, 0.12% hits; AID 2300;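 active = percent inhibition above the cutoff of mean plus 3 SD of all tested compounds, set per screening campaign, cut at about 20% in these data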;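 note: 0% = DMSO wells and 100% = biotin wells as full block of FRET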
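Format: 1536-well format; test system: GST-NR2E3 and biotin-RetCOR proteins; read-out basis: percent inhibition of TR-FRET ratio; timing: 5 h incubation at 4 °C; detection: time-resolved FRET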
ADAM10 inh: ADAM10 inhibition, QFRET primary screen; recombinant ADAM10, EDANS/DABCYL FRET peptide cleavage, 3 h; inhibition, % at 7 µM; 370,000 compounds, 0.62% hits; AID 720582;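 active = inhibition above a per-campaign cutoff equal to the mean of compounds falling between control-based bounds plus 3 SD, cut at about 20% in these data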;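 note: 0% = DMSO wells while the 100% control is not disclosed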
NR2E3 ag-2: human photoreceptor-specific nuclear receptor agonism | CHO-S Gal4-NCOR/VP16-NR2E3 two-hybrid, luciferase | inhibition of corepressor binding, % at 3.98 µM | 360,000 compounds, 0.35% hits | AID 602229;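 active = inhibition above the mean of all tested compounds plus 3 SD, cut at about 70% in these data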;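 note: 0% = DMSO with NR2E3 transfected cells and 100% = cells lacking NR2E3 construct; higher means lower luciferase signal from less NR2E3 corepressor binding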
KLK7 zymogen act: activators of human kallikrein-7 zymogen; activation, % at 7 µM; 370,000 compounds, 0.9% hits; P49862; purified proKLK7, EDANS-DABCYL substrate fluorescence; 100% is mature enzyme control, 0% vehicle;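 active = activation above the mean of all tested compounds plus 3 SD, computed per campaign excluding outliers beyond control limits, cut at about 13% in these data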
Target sequence (P49862 whole entry, looked up): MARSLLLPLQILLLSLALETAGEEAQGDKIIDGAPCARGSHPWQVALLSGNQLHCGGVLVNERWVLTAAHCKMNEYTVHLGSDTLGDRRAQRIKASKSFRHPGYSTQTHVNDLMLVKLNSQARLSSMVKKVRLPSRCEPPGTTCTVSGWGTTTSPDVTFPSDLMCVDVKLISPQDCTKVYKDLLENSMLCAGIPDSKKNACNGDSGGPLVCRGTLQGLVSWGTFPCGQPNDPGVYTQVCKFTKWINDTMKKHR
ADAM10 counter: ADAM10 inhibition, counter-screen for ADAM17 exosite hits; 2,900 compounds, 47% hits; recombinant ADAM10, EDANS/DABCYL FRET peptide cleavage, 3 h; AID 743256; inhibition, % at 6.95 µM; shares compounds with ADAM17 inh;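 active = mean inhibition over the triplicate runs exceeds the activity threshold set in the earlier primary screen, cut at about 20% in these data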;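 note: 0% = DMSO wells and 100% = marimastat wells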
ADAM17 confirm: confirmation of inhibitors of human ADAM17; recombinant ADAM17, EDANS/DABCYL QFRET peptide cleavage; inhibition, % at 6.95 µM; 2,900 compounds, 65% hits; shares compounds with ADAM17 inh;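 active = mean inhibition across replicates above the hit cutoff set in the primary screen, cut at about 8.5% in these data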;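 note: 0% = DMSO wells and 100% = marimastat wells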
An asterisk follows results filed as active; i = inactive; · = no result shown; ! = not active in a repeat. Sampled rows, rich in hits. Any-hit rate of the full collection: about 2.5%.

SMILES	GASC-1 inh	ADAM17 inh	NR2E3 ag-1	ADAM10 inh	NR2E3 ag-2	KLK7 zymogen act	ADAM10 counter	ADAM17 confirm
COc1ccc(CN(C)S(=O)(=O)c2nnc(NC(=O)c3cccc(OC)c3)s2)cc1	0.1	-1.0	4.2	7.8	19.4	0.3	·	·
CCCCOC(=O)c1ccc(NC(=O)Nc2ccc(OC)c(OC)c2)cc1	4.6	11.7*	-1.0	17.9	6.8	-0.1	26.6*	12.5*
COc1ccc(N(Cc2ccccc2)C(=O)CSc2nnc(Cn3nnc4ccccc43)o2)cc1	-1.8	-2.9	0.9	-3.4	11.6	0.6	·	·
COc1ccc(S(=O)(=O)Oc2ccc3ccccc3c2)cc1	-5.6	-0.5	-6.1	-1.9	-87.8	0.2	·	·
COCCn1c(N)c(N(Cc2ccccc2)C(=O)C2=COCCO2)c(=O)[nH]c1=O	7.8	-10.7	2.5	-8.3	9.7	-2.7	·	·
COc1cc(NC(=O)c2cc(C)on2)cc(C(=O)Nc2cccc(C(F)(F)F)c2)c1	-4.7	11.8*!	-0.6	16.2	-15.9	0.1	33.6*	15.9*
CC(=O)N(C)c1ccc(N=Nc2ccc3ncccc3c2)cc1	·	9.6*	·	17.1	-111.1	0.0	1.2	4.8
CC1CCC(NC(=O)C(NS(=O)(=O)c2cccc3nsnc23)C(C)C)CC1 (stereo not drawn)	6.1	13.5*	-6.0	0.6	-26.1	-0.3	5.0	7.0
CS(=O)(=O)c1ccc(N2CCN(S(=O)(=O)c3cccs3)CC2)c([N+](=O)[O-])c1	1.5	-0.6	3.2	-2.0	-4.0	-0.6	·	·
CCC(C)NS(=O)(=O)c1ccc(S(=O)(=O)N(CCc2ccc(OC)c(OC)c2)Cc2cccs2)cc1 (stereo not drawn)	8.5	8.9*	0.0	17.4	5.9	0.8	38.2*	15.7*
O=C(Nc1cccc(Oc2ccccc2)c1)C1Cc2c(-c3cccc(F)c3)ccnc2O1 (stereo not drawn)	·	14.7*	·	15.3	-6.3	-0.4	15.2	10.9*
COC(=O)[C@]12C[C@H](CC(=O)N3CCN(C(=O)c4ccco4)CC3)C(=O)N(Cc3ccc(Cl)cc3Cl)C1=C[C@H](COCc1ccccc1)O[C@@H]2C	·	12.6*	·	16.5	·	0.6	17.6	10.1*
CN(Cc1ccccc1)C(=O)c1ccc(NC(=O)Cc2ccc(NC(=O)C3CCCN(C(=O)C4CCCCC4)C3)cc2)cc1 (stereo not drawn)	·	10.2*	·	14.7	1.9	0.2	14.2	4.7
Cc1nnc(NC(=O)c2ccc(F)c(S(=O)(=O)N3CCCCC3)c2)s1	-9.6	-0.7	-0.3	-4.9	-5.4	0.1	·	·
CCOC(=O)c1cc(-c2ccccc2)nn1CC1CC(c2ccc(OC)cc2)=NO1 (stereo not drawn)	-12.4	2.1	·	9.6	-15.0	-0.9	·	·
O=C(NCc1ccco1)c1ccc(Br)c(S(=O)(=O)N2CCCCC2)c1	6.0	12.8*	-0.1	8.4	8.3	-0.5	24.9*	5.4
N#CCOc1ccccc1CNC[C@H]1O[C@@H](n2cnc(C(N)=O)n2)[C@H](O)[C@@H]1O	·	9.7*	·	2.6	-22.1	-0.5	15.4	7.0
C/C(=N\Nc1ccc([N+](=O)[O-])cc1)c1ccc(C#N)cc1	11.8	0.2	0.6	5.0	12.5	-0.2	·	·
CN(CC(O)CON=C1c2ccccc2-c2ccccc21)S(=O)(=O)c1ccc(Br)cc1 (stereo not drawn)	-3.5	8.8*	-1.2	17.5	2.8	-3.5	23.0*	14.2*
Cc1ccc(NC(=O)CNC(=O)CC23CC4CC(CC(C4)C2)C3)c(O)c1	-2.8	15.9*	-2.4	1.4	-14.2	0.1	4.4	6.2
CCOC(=O)C1=C(COC(=O)Cc2ccc(Br)cc2)NC(=O)NC1C (stereo not drawn)	-8.7	-0.3	-0.7	-4.2	-4.6	0.5	·	·
CCCCn1c(=NC(=O)c2cccnc2)c(C(=O)OCC)cc2c(=O)n3ccccc3nc21	-0.2	-223.9	·	i	-12.7	4.4	·	·
Cc1cc(C)c2c(n1)SCC(=O)N2CC(=O)Nc1ccc(Br)c(C)c1	-0.8	3.6	-1.3	12.3	-29.2	0.4	·	·
CC(C)CC(=O)NC(=S)Nc1nc(-c2cccc3ccccc23)cs1	8.8	13.8*	-0.7	19.5	27.0	0.8	17.0	8.1
CC1CCCN(S(=O)(=O)c2cccc(-c3cn4cccnc4n3)c2)C1 (stereo not drawn)	-2.0	-194.4	-0.4	i	2.2	-0.3	·	·
SMILES	GASC-1 inh	ADAM17 inh	NR2E3 ag-1	ADAM10 inh	NR2E3 ag-2	KLK7 zymogen act	ADAM10 counter	ADAM17 confirm
Cc1c(Cl)cccc1NC(=S)/C(=C(\[O-])c1ccc(Cl)s1)[n+]1ccccc1	-0.5	9.6*	3.3	9.0	18.8	0.2	4.0	2.4
Cc1onc(-c2ccccc2Cl)c1C(=O)Nc1cccc2cccnc12	0.8	11.8*	-0.9	14.8	-48.3	0.1	20.1*	18.0*
C=C(C)Cn1c2ccc(NC(=S)NCc3ccccc3F)cc2c(=O)n1C	·	-350.3	·	i	-25.0	-0.7	·	·
Cc1ccc2c(c1)[C@H]1[C@H](CO2)[C@H](c2ccccc2)[C@]2(C)C(=O)N(Cc3ccc(Cl)cc3)CC(=O)N12	-0.4	11.6*	-2.3	15.4	-1.1	0.0	10.4	11.5*
Cc1ccc(-c2csc(Nc3ccccn3)n2)cc1	-25.2	9.0*	-1.1	7.6	-85.9	0.0	27.3*	16.0*
c1ccc2oc(SCc3cn4ccsc4n3)nc2c1	13.8	9.2*	1.4	8.7	-156.4	-0.4	7.0	7.9
COc1ccc(NC(=O)CN(C)C(=O)/C=C/c2cn(-c3ccccc3)nc2-c2ccc(C)cc2)cc1	-4.7	12.7*	3.7	4.7	-36.0	-1.5	2.1	10.2*
CNC(=S)N1N=C(c2ccc(Br)cc2)CC1c1ccc(Br)cc1 (stereo not drawn)	-2.7	11.5*	0.6	14.5	-4.8	-1.3	27.4*	17.3*
CC(C)CNC(=S)NC1CC2CCCC(C1)N2Cc1cccs1 (stereo not drawn)	-2.7	12.2*	3.0	8.2	-8.2	0.5	11.0	7.3
CCOC(=O)[C@@H]1[C@H]2COc3ccc(Br)cc3[C@H]2N2C(=O)N(c3ccc(Br)cc3)C(=O)[C@]12C	3.4	9.2*	4.4	11.6	-37.1	-0.1	31.1*	21.1*
CC(C)Oc1ccc(C(=O)N2CCN(C(=O)c3ccco3)CC2)cc1	-2.3	-2.2	2.4	-5.2	-18.0	0.7	·	·
COC(=O)c1cc(-c2ccccc2OC)c(=O)n2c1CCC2	·	-2.6	·	-6.5	·	-0.2	·	·
Cc1cc(/C=C2\NC(=S)N(C)C2=O)ccc1N1CCCC1	-3.2	8.9*	-1.3	9.2	-67.0	-0.2	9.9	8.1
CCn1c(SCC(=O)Nc2nc(-c3ccc(C)cc3)cs2)nnc1-c1ccccc1	-5.6	1.1	1.4	0.3	-15.9	0.3	·	·
